Assay: Toxicity liver stage against HepG2, at 10uM
Assay type: cell-based
Design: test concentration 10 uM, cell line HepG2-A16-CD81EGFP
Conditions: human, HepG2-A16-CD81EGFP cells; read-out: INHIBITION
In short: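 Uninfected HepG2-A16-CD81EGFP cells, 3 × 10^3 per well, 1536-well, plated on prespotted compound at 10 μM final, parasite-free screening media added to match infected plates; puromycin 10 μM positive, DMSO 0.5% negative; run in parallel with 48 h PbLuc assay at 37 °C, 5% CO2; viability by CellTiter-Glo luminescence, normalized to controls.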

| Structure (SMILES) | cytotoxicity at 10 µM [%] |
| --- | --- |
| CCOc1ccc(NC(=O)N(CCN(C)C)C(C)c2ccncc2)cc1 (configuration not stated) | 5.42 |
| COc1ccc(-c2noc([C@@H](C)NC(=O)CC(C)C)c2C(=O)O)cc1 | 2.05 |
| CCc1cc(=O)[nH]c2nnc(SCC(=O)N3CCC(C)CC3)n12 | -5.43 |
| O=C(Cc1cc(-c2ccc3c(c2)OCO3)on1)NC1CCCC1 | -2.34 |
| Cc1nnsc1C(=O)NCC1CCN(c2ccccn2)CC1 | 11.9 |
| CCCS(=O)(=O)N1CCN(CC(F)(F)F)CC1 | -3.29 |
| COCC(C)NC(=O)c1nnn(-c2ccc(F)cc2)n1 (configuration not stated) | -20.6 |
| COCCO[C@@H]1CCN(c2cc(OC)ncn2)[C@H]1Cc1cnn(C)c1 | -142 |
| CN(C)C(=O)[C@@H]1C[C@@H]2CCN(C3CCOCC3)C[C@@H]2O1 | -7.56 |
| CCS(=O)(=O)Nc1ccn(Cc2ccc(F)cc2Cl)n1 | 3.18 |
| Cc1c(CN2Cc3nccn3CC2c2ccccc2)cnn1C (configuration not stated) | -1.13 |
| Cn1ccc(C(=O)N2CCCC2c2cc(CO)[nH]n2)n1 (configuration not stated) | 4.95 |
| Cc1c[nH]nc1C1CN(c2ncccn2)CCO1 (configuration not stated) | 4.37 |
| COCC(=O)NCCc1nc(N(C)C)ncc1-c1ccncc1 | -3.46 |
| Cc1cc(C)n(C2CCN(S(=O)(=O)N3CCOCC3)CC2)n1 | 3.88 |
| O=C(O)c1ccc(=O)n(CC(c2ccc(F)cc2)N2CCCCCC2)c1 (configuration not stated) | 1.31 |
| CNC(=O)C1(CCCc2ccccn2)CN(Cc2coc(C)n2)C1 | 8.62 |
| O=C(O)c1ccccc1-n1cnc(CN2CCCCCC2)c1 | -8.94 |
| CCCn1cc(C(=O)NCc2nnc(-c3ccc(C)nc3)o2)c(C)n1 | -0.277 |
| Cn1ccc(C(=O)N2CCCC(c3cc4cccnc4c(O)n3)C2)n1 (configuration not stated) | 4.53 |
| COc1ccc2[nH]cc(C(=O)N3C[C@@H](O)[C@H](NS(C)(=O)=O)C3)c2c1 | -9.26 |
| Cc1cccc(N2CCOC(C(=O)O)C2)c1 (configuration not stated) | -8.89 |
| CN(C)[C@@H]1CN(C(=O)c2ccc3ccccc3n2)C[C@H]1O | -22.5 |

| Structure (SMILES) | cytotoxicity at 10 µM [%] |
| --- | --- |
| CNc1cncc(C2CCCN2S(=O)(=O)c2cccc(F)c2)n1 (configuration not stated) | -15.3 |
| O=C(CN1CCCC1)N1CCCC(c2cc(=O)n3c(n2)CCCCC3)C1 (configuration not stated) | -13.7 |
| CN1CCN(c2ncc(-c3cnccn3)c([C@H]3CCCO3)n2)CC1 | -20 |
| Cc1cc2c(=O)n3c(nc2s1)CCN(C(=O)c1cn(C)nc1C)CC3 | -22.6 |
| CN(Cc1ccc(F)cc1)CC1(O)CCN(C(=O)c2ccccn2)C1 (configuration not stated) | -3 |
| O=C(Cn1cccnc1=O)NC(Cc1ccsc1)c1cccnc1 (configuration not stated) | -25.7 |
| O=C1NCc2ccccc2CC12CCCN(Cc1ccsc1)C2 (configuration not stated) | 11 |
| Cc1cnn(CC2CCN(CC(O)COc3ccccc3)CC2)c1 (configuration not stated) | -1.62 |
| CCc1cnc(CNC(=O)NC2CC(C)(C)OC2(C)C)s1 (configuration not stated) | 10.3 |
| CCCn1nc2c(cc1=O)CN(CC1CCCCO1)CC2 (configuration not stated) | 12.5 |
| CN(C)C(=O)c1ccc(-c2cscn2)cc1 | 1.53 |
| Cc1nc(CN2CCN(c3cncc(Cl)n3)CC2)no1 | 6.45 |
| Cc1ccc(NCc2ccc(C#N)cc2)cc1-n1cnnn1 | -0.657 |
| Cc1noc(C)c1Cc1nc(C2CC2)no1 | 5.42 |
| CN(Cc1ccc(F)c2cccnc12)C1CCS(=O)(=O)C1 (configuration not stated) | 5.93 |
| CCOc1ccc(Cl)c(C(=O)NC(C)C(N)=O)n1 (configuration not stated) | 7.53 |
| CC(C)N(C)S(=O)(=O)N(Cc1cccs1)Cc1cccs1 | -45.2 |
| Cc1ccc(C(=O)NS(=O)(=O)c2ccc3c(c2)OCCCO3)o1 | 2.91 |
| CN(Cc1c(F)cccc1Cl)C(=O)c1cnn(CCN2CCOCC2)c1 | -4.2 |
| COCCN(C)CC1CCCN1S(=O)(=O)Cc1ccccc1F (configuration not stated) | 6.84 |
| Cc1cc(C)c2cc(C(=O)N3CCNC(=O)C3)[nH]c2c1 | -13.1 |
| COc1ccc(CN(C)Cc2c(C)noc2C)c(Cl)c1OC | -1.22 |
| CCc1nc2n(n1)CC(NCc1cn(C)nc1-c1cccnc1)CC2 (configuration not stated) | -5.95 |

| Structure (SMILES) | cytotoxicity at 10 µM [%] |
| --- | --- |
| O=C(NCc1nncn1C1CC1)C1(c2ccc(F)cc2)CCCC1 | -1.89 |
| Cc1nn(C)c(Cl)c1C1CCCN1CC(=O)NC1CCCCC1 (configuration not stated) | 7.09 |
| COCCCS(=O)(=O)N1CCN(c2cccc(O)c2)CC1 | 4.42 |
| Cc1noc(C)c1CCC(=O)NC(C)c1nnc2n1CCCCC2 (configuration not stated) | -1.18 |
| COc1c(C2CCCN2C(=O)c2sccc2C#N)c(C)nn1C (configuration not stated) | 3.33 |
| O=C(CO)N1CCN(C(=O)c2coc3ccccc23)CC1 | 3.16 |
| CC(C)Nc1ncccc1C(=O)NCc1ncc[nH]1 | -7.9 |
| COc1ccc(F)c(NCC(C)(C)S(C)(=O)=O)c1 | -3.18 |
| Cc1ccc(C)c(NC(=O)Cn2nc(C)c(C#N)c2N)c1 | -4.57 |
| CCc1noc(CC)c1CC(=O)N1CCCC(N2CCCCC2)C1 (configuration not stated) | -15.3 |
| Cc1nc(CNC(C(=O)N2CCOCC2)C(C)C)no1 (configuration not stated) | 5.76 |
| Cc1cnn(C2CN(Cc3noc(C4CC4)n3)C2)c1 | 4.34 |
| Cc1cc(CN2CC[C@H]3OCC[C@@]3(C(=O)N3CCOCC3)C2)no1 | 7.93 |
| CN1C(=O)CC(c2cnn(C)c2)C12CCN(C(=O)c1ccno1)CC2 (configuration not stated) | -74.1 |
| Cc1cccc(N2CC3(CCN(C(=O)NC(C)C)C3)CC2=O)c1 (configuration not stated) | -3.7 |
| Cc1ccc2c(c1)[C@@H](CC(=O)N(C)C)CCO2 | -3.78 |
| CC[C@H](C)[C@H](N)C(=O)N1CC(=O)c2sc(Nc3ccc(F)cc3)nc2C1 | -1.44 |
| CCOC(=O)c1n[nH]cc1CN1CCCC(N(C)Cc2ccccc2)C1 (configuration not stated) | -1.44 |
| CCCN(Cc1cccnc1)C(=O)C1CCNC1 (configuration not stated) | 8.97 |
| CN(Cc1ccon1)C(=O)CN1C(=O)OC(C)(C)C1=O | -108 |
| Cc1ccc2nc(C(=O)N3CC(c4cccnc4)C3)cn2c1 | -7.5 |
| Cc1cc(C)n(CC2(CNC(=O)C(c3ccccc3F)N(C)C)CC2)n1 (configuration not stated) | 1.64 |
| Cc1cccc2[nH]c(C3CCCN(Cc4ccc(CO)o4)C3)nc12 (configuration not stated) | 9.83 |

| Structure (SMILES) | cytotoxicity at 10 µM [%] |
| --- | --- |
| CC(Cc1cnccn1)NC(=O)COc1ccc(F)cc1F (configuration not stated) | -44.4 |
| COCCN(Cc1sccc1C)c1nc(C)nc2sccc12 | -131 |
| COc1ccc(-c2cccc(-c3ccn(CCN(C)C)n3)c2)nn1 | -1.39 |
| Fc1ccccc1C1(CNC2CCOC3(CCOCC3)C2)CCCC1 (configuration not stated) | -1.53 |
| CN1CCN(Cc2ccccc2Oc2ccc(C(N)=O)cn2)CC1 | -23.6 |
| CCO[C@H]1C[C@@H](O)C12CCN(C(=O)CCN1CCCC1=O)CC2 | 2.12 |
| Cc1cc(=O)[nH]c(NCCNC(=O)CN2CCCCCC2)n1 | 3.28 |
| O=C(COc1cccnc1)NCc1nncn1C1CCCCC1 | 3.46 |
| CCCOC(C)C(=O)NCc1cc2n(n1)CCCN(C1CCCCC1)C2 (configuration not stated) | 2.5 |
| Cc1cc(C(=O)N2C[C@@H](C(=O)O)[C@H](c3ccccc3C)C2)c(C)o1 | 16.8 |
| O=C(O)c1coc(COc2cccc(F)c2)n1 | 0.523 |
| O=C1CCC(=O)N1c1nn(Cc2cccc(F)c2)cc1Cl | -6.61 |
| COc1ccccc1CNc1cnn(CC(F)F)c1 | -5.41 |
| COc1ccc(CN(Cc2nc(C)no2)C2CCCCC2)cc1OC | -0.0185 |
| Cc1c(F)cc(C(=O)O)cc1S(=O)(=O)Nc1ccc(C#N)cc1 | -6.04 |
| CC(C)(C)c1cnc(CN2CCCCC2Cn2cccn2)o1 (configuration not stated) | -7.85 |
| COc1ccc(OC)c(C(=O)N2CCCCC2Cn2cccn2)c1 (configuration not stated) | -0.677 |
| Cc1noc(C)c1CN(C)CC(=O)N1CCc2sccc2C1 | -19.4 |
| CCCS(=O)(=O)NC(C)C(=O)NCc1ccnc(N2CCCC2)c1 (configuration not stated) | -13.6 |
| COc1ncccc1NC(=O)NC(C)c1nncn1C (configuration not stated) | -18.8 |
| CNC(=O)CCCNCc1c(C)nn(C)c1N(C)C | -8.18 |
| Cc1cc(C(=O)NCc2ccnc(N3CCN(C)CC3)c2)c(C)s1 | -10.7 |
| CCC1CCCN(C(=O)Cc2csc(-c3ncccn3)n2)C1 (configuration not stated) | -5.15 |

| Structure (SMILES) | cytotoxicity at 10 µM [%] |
| --- | --- |
| COc1ccc(OC)c(C(O)CN2CC(n3cccn3)C2)c1 (configuration not stated) | -8.42 |
| NC(=O)c1ccc(S(=O)(=O)NC2CCN(Cc3ccccc3)C2=O)cc1 (configuration not stated) | -9.96 |
| NC(=O)CN1CCCN(C(=O)Cc2ccc(F)c(Br)c2)CC1 | 0.361 |
| CCc1nccn1C1CCCN(C(=O)Cc2ccc(OC)c(F)c2)C1 (configuration not stated) | -3.59 |
| Cc1ccc(-c2nnc(CNCCn3cc(C)cn3)o2)cc1 | -12.1 |
| CC(=O)Nc1nc(CN2CCOC(Cn3cc(C)cn3)C2)cs1 (configuration not stated) | 11.3 |
| Cn1cnnc1C1CCCN(C(=O)Cc2ccc3c(c2)OCCO3)C1 (configuration not stated) | 0.626 |
| O=C(c1cccc2c1OCO2)N1CCCC1Cn1cccn1 (configuration not stated) | 3.46 |
| NCCC(=O)Nc1ccc(-c2ccccc2)cc1 | -1.81 |
| Cc1nc(CN2CCOCC3(CCN(c4cccnc4)CC3)C2)cs1 | -12.2 |
| COCC1c2c(cnn2CC2CCOCC2)CCN1Cc1ccoc1 (configuration not stated) | -20 |
| c1ccc(CN2CC[C@@H]3O[C@H](COCc4ccncc4)CC[C@@H]32)nc1 | 3.5 |
| O=C(c1ccncc1F)N1C[C@@H]2OCCN(CC3CC3)[C@@H]2C1 | -141 |
| COCCN1C2(CCN(Cc3nccs3)C2)c2ccccc2S1(=O)=O (configuration not stated) | -65.7 |
| Cc1ccc(C(=O)N2Cc3c(CN(C)C)nn(C)c3C2)cc1C | 1.77 |
| COCC1CC2(CCN(Cc3ccco3)CC2)CN1C(C)C (configuration not stated) | 0.0448 |
| COc1ccc(OC)c(CN2CCc3nc4ccsc4c(=O)n3CC2)c1 | 43.5 |
| Cc1nc(CN2CCO[C@H]3[C@@H](OCc4cccnc4)CC[C@@H]32)cs1 | -0.587 |
| O=C(c1ccncc1F)N1CC[C@@H]2OC(COCC3CC3)CC[C@@H]21 (some centres not stated) | -4.03 |
| CN(C)C(c1ccccn1)C1CCC(CNC(=O)C2CCCC2)CC1 (configuration not stated) | 10.5 |

— ChEMBL document CHEMBL4513216, “Probing the Open Global Health Chemical Diversity Library for Multistage-Active Starting Points for Next-Generation Antimalarials” (ACS Infect Dis, 2020)
